ChEMBL document CHEMBL3259528, “Exploring 5-nitrofuran derivatives against nosocomial pathogens: synthesis, antimicrobial activity and chemometric analysis” (2014)
Values after ≈ are worked out from the molar mass of the structure shown. Active and inactive are the calls of the source. No cut-off for these calls is given here.

Columns and labels:
[1] = tested on: Staphylococcus aureus; assay: Antimicrobial activity against Staphylococcus aureus ATCC 29213 after 18 hrs by modified broth microdilution method; format: functional
Outline: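 PGI90, the concentration giving 90% growth inhibition, fitted with an exponential growth curve from at least seven concentrations of the MIC assay. Inhibition % = [(Ac − Ap)/Ac] × 100 from A620 of drug-free control versus drug-treated culture. Checked by a modified broth microdilution (Phase 2).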

[2] = tested on: Staphylococcus aureus; assay: Antimicrobial activity against Staphylococcus aureus ATCC 29213 after 24 to 48 hrs by two-fold broth microdilution method; format: functional
[3] = tested on: Escherichia coli; assay: Antimicrobial activity against Escherichia coli ATCC 25922 after 24 to 48 hrs by two-fold broth microdilution method; format: functional
[4] = tested on: Candida albicans; assay: Antimicrobial activity against Candida albicans ATCC 537Y after 48 hrs by two-fold broth microdilution method; format: functional
Outline: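 Two-fold serial dilutions in RPMI 1640 per CLSI M27-A2. Stocks in DMSO/RPMI 1:20 v/v. Test range 1.0–64 µM. Inoculum set to 0.5 McFarland, then diluted in saline and RPMI 1640. Plates held at 35 °C for 48 h. MIC is the lowest concentration giving prominent growth reduction. Run in triplicate.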

[5] = tested on: Enterococcus faecalis; assay: Antimicrobial activity against Enterococcus faecalis ATCC 29212 after 24 to 48 hrs by two-fold broth microdilution method; format: functional
[6] = tested on: Klebsiella pneumoniae; assay: Antimicrobial activity against Klebsiella pneumoniae ATCC 700603 at 128 uM after 24 to 48 hrs by two-fold broth microdilution method; format: functional, organism-based
Outline: (§1)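 Antibacterial microdilution in CAMH, inoculum 0.5 McFarland diluted in saline/CAMH, 35 °C for 18 h, with further reads at 24 and 48 h. Activity is scored at the maximum tested concentration, 128 µM. Triplicate.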

[7] = tested on: Enterobacter cloacae; assay: Antimicrobial activity against Enterobacter cloacae ATCC 23355 at 128 uM after 24 to 48 hrs by two-fold broth microdilution method; format: functional, organism-based; outline: as §1
[8] = tested on: Serratia marcescens; assay: Antimicrobial activity against Serratia marcescens ATCC 14576 at 128 uM after 24 to 48 hrs by two-fold broth microdilution method; format: functional, organism-based; outline: as §1
[9] = tested on: Serratia marcescens; assay: Antimicrobial activity against Serratia marcescens ATCC 14576 after 24 to 48 hrs by two-fold broth microdilution method; format: functional
[10] = tested on: Escherichia coli; assay: Antimicrobial activity against Escherichia coli ATCC 25922 at 128 uM after 24 to 48 hrs by two-fold broth microdilution method; format: functional, organism-based; outline: as §1
[11] = tested on: Candida albicans; assay: Antimicrobial activity against Candida albicans ATCC 537Y at 64 uM after 48 hrs by two-fold broth microdilution method; format: functional, organism-based
Outline: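 Single top concentration of the antifungal microdilution: RPMI 1640, inoculum 0.5 McFarland diluted in saline/RPMI, 35 °C for 48 h. Activity is judged at the highest tested level, 64 µM. Run in triplicate.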

`O=C(N/N=C/c1ccc([N+](=O)[O-])o1)c1ccccc1` was tested, and the “log(1/MIC>90)” value [1] was 5.28, the MIC [2] was 4 µM (≈ 1.04 µg/mL) and the MIC90 [2] was 5.27 µM (≈ 1.37 µg/mL). It also gave an MIC [3] of 16 µM (≈ 4.15 µg/mL), an MIC90 [3] of 30.4 µM (≈ 7.89 µg/mL) and an MIC [4] of 32 µM (≈ 8.3 µg/mL). For the same molecule, the MIC90 [4] was 60.3 µM (≈ 15.6 µg/mL), the MIC [5] was 32 µM (≈ 8.3 µg/mL) and the MIC90 [5] was 58.8 µM (≈ 15.2 µg/mL). For the same molecule, the Activity [6] was “inactive”, the Activity [7] was “inactive” and the Activity [8] was “inactive”.
In the case of `O=C(N/N=C/c1ccc([N+](=O)[O-])o1)c1ccc(C(F)(F)F)cc1`, the “log(1/MIC>90)” value [1] is reported as 5.36, the MIC [2] is reported as 4 µM (≈ 1.31 µg/mL) and the MIC90 [2] is reported as 4.34 µM (≈ 1.42 µg/mL). For the same molecule, the MIC [3] was 64 µM (≈ 20.9 µg/mL), the MIC90 [3] was 92.2 µM (≈ 30.2 µg/mL) and the MIC [4] was 32 µM (≈ 10.5 µg/mL). The MIC90 [4] was 47.8 µM (≈ 15.6 µg/mL), the MIC [5] was 32 µM (≈ 10.5 µg/mL) and the MIC90 [5] was 60.9 µM (≈ 19.9 µg/mL). The Activity [6] was “inactive”, the Activity [7] was “inactive” and the Activity [8] was “inactive”.
`CCOc1ccc(C2=NN(C(C)=O)C(c3ccc([N+](=O)[O-])o3)O2)cc1` (stereo not given) was tested, and the “log(1/MIC>90)” value [1] was 5.09, the MIC [9] was 64 µM (≈ 22.1 µg/mL) and the MIC90 [9] was 85.7 µM (≈ 29.6 µg/mL). The MIC [2] was 8 µM (≈ 2.76 µg/mL), the MIC90 [2] was 8.14 µM (≈ 2.81 µg/mL) and the MIC [3] was 64 µM (≈ 22.1 µg/mL). The MIC90 [3] was 78.6 µM (≈ 27.1 µg/mL), the MIC [4] was 8 µM (≈ 2.76 µg/mL) and the MIC90 [4] was 8.39 µM (≈ 2.9 µg/mL). The Activity [6] was “inactive” and the Activity [7] was “inactive”.
`CC(=O)N1N=C(c2ccccc2)OC1c1ccc([N+](=O)[O-])o1` (stereo not given) was tested, and the “log(1/MIC>90)” value [1] was 5.05, the MIC [2] was 4 µM (≈ 1.21 µg/mL) and the MIC90 [2] was 8.93 µM (≈ 2.69 µg/mL). For the same molecule, the Activity [10] was “inactive”, the MIC [4] was 8 µM (≈ 2.41 µg/mL) and the MIC90 [4] was 15.8 µM (≈ 4.77 µg/mL). The MIC [5] was 32 µM (≈ 9.64 µg/mL), the MIC90 [5] was 52.9 µM (≈ 15.9 µg/mL) and the Activity [6] was “inactive”. For the same molecule, the Activity [7] was “inactive” and the Activity [8] was “inactive”.
In the case of `CC(=O)N1N=C(c2ccc(F)cc2)OC1c1ccc([N+](=O)[O-])o1` (stereo not given), the “log(1/MIC>90)” value [1] is reported as 5.07, the MIC [2] is reported as 8 µM (≈ 2.55 µg/mL) and the MIC90 [2] is reported as 8.43 µM (≈ 2.69 µg/mL). It also gave an MIC [3] of 64 µM (≈ 20.4 µg/mL), an MIC90 [3] of 91 µM (≈ 29.1 µg/mL) and an MIC [4] of 32 µM (≈ 10.2 µg/mL). The MIC90 [4] was 43.1 µM (≈ 13.8 µg/mL), the MIC [5] was 64 µM (≈ 20.4 µg/mL) and the MIC90 [5] was 97.3 µM (≈ 31.1 µg/mL). The Activity [6] was “inactive”, the Activity [7] was “inactive” and the Activity [8] was “inactive”.
With `CCc1ccc(C2=NN(C(C)=O)C(c3ccc([N+](=O)[O-])o3)O2)cc1` (stereo not given) the “log(1/MIC>90)” value [1] was 4.99, the MIC [2] was 8 µM (≈ 2.63 µg/mL) and the MIC90 [2] was 10.2 µM (≈ 3.34 µg/mL). For the same molecule, the Activity [10] was “inactive”, the MIC [4] was 32 µM (≈ 10.5 µg/mL) and the MIC90 [4] was 48.2 µM (≈ 15.9 µg/mL). The Activity [6] was “inactive”, the Activity [7] was “inactive” and the Activity [8] was “inactive”.
With `CCCc1ccc(C2=NN(C(C)=O)C(c3ccc([N+](=O)[O-])o3)O2)cc1` (stereo not given) the “log(1/MIC>90)” value [1] was 4.81, the MIC [2] was 8 µM (≈ 2.75 µg/mL) and the MIC90 [2] was 15.4 µM (≈ 5.28 µg/mL). The Activity [10] was “inactive”, the MIC [4] was 32 µM (≈ 11 µg/mL) and the MIC90 [4] was 46 µM (≈ 15.8 µg/mL). For the same molecule, the Activity [6] was “inactive”, the Activity [7] was “inactive” and the Activity [8] was “inactive”.
`CCCCc1ccc(C2=NN(C(C)=O)C(c3ccc([N+](=O)[O-])o3)O2)cc1` (stereo not given) was tested, and the “log(1/MIC>90)” value [1] was 4.73, the MIC [2] was 16 µM (≈ 5.72 µg/mL) and the MIC90 [2] was 18.5 µM (≈ 6.6 µg/mL). The Activity [11] was “inactive”, the Activity [10] was “inactive” and the Activity [6] was “inactive”. For the same molecule, the Activity [7] was “inactive” and the Activity [8] was “inactive”.
`CCC(C)n1ncn(-c2ccc(N3CCN(c4ccc(OCC5COC(Cn6cncn6)(c6ccc(Cl)cc6Cl)O5)cc4)CC3)cc2)c1=O` (stereo not given) [ITRACONAZOLE] was tested, and the MIC [4] was under 20 µM.
`O=C(N/N=C/c1ccc([N+](=O)[O-])o1)c1ccc(Cl)c(Cl)c1` was tested, and the “log(1/MIC>90)” value [1] was 5.5, the MIC [2] was 4 µM (≈ 1.31 µg/mL) and the MIC90 [2] was 7.49 µM (≈ 2.46 µg/mL). It also gave an MIC [3] of 64 µM (≈ 21 µg/mL), an MIC90 [3] of 85 µM (≈ 27.9 µg/mL) and an MIC [4] of 16 µM (≈ 5.25 µg/mL). For the same molecule, the MIC90 [4] was 32.2 µM (≈ 10.6 µg/mL), the MIC [5] was 32 µM (≈ 10.5 µg/mL) and the MIC90 [5] was 59.7 µM (≈ 19.6 µg/mL). For the same molecule, the Activity [6] was “inactive”, the Activity [7] was “inactive” and the Activity [8] was “inactive”.
With `COc1ccc(C2=NN(C(C)=O)C(c3ccc([N+](=O)[O-])o3)O2)cc1` (stereo not given) the “log(1/MIC>90)” value [1] was 4.96, the MIC [2] was 8 µM (≈ 2.65 µg/mL) and the MIC90 [2] was 10.9 µM (≈ 3.6 µg/mL). For the same molecule, the Activity [11] was “inactive”, the Activity [10] was “inactive” and the Activity [6] was “inactive”. For the same molecule, the Activity [7] was “inactive” and the Activity [8] was “inactive”.
For `CC(C)(C)c1ccc(C(=O)N/N=C/c2ccc([N+](=O)[O-])o2)cc1`, the “log(1/MIC>90)” value [1] was 5.28, the MIC [2] was 4 µM (≈ 1.26 µg/mL) and the MIC90 [2] was 5.28 µM (≈ 1.66 µg/mL). The Activity [11] was “inactive”, the Activity [10] was “inactive” and the MIC [5] was 32 µM (≈ 10.1 µg/mL). The MIC90 [5] was 59.8 µM (≈ 18.9 µg/mL), the Activity [6] was “inactive” and the Activity [7] was “inactive”. For the same molecule, the Activity [8] was “inactive”.
